From ChEMBL document CHEMBL3779852, “Structure-based design of N-substituted 1-hydroxy-4-sulfamoyl-2-naphthoates as selective inhibitors of the Mcl-1 oncoprotein” (Eur J Med Chem, 2016)
Calls of active or inactive are those of the source. The calls are words filed in the database; no cut-off is given here.

How the values were obtained:
Homo sapiens = species on record: Homo sapiens; test: Selectivity ratio of Ki for Bcl-XL (unknown origin) to Ki for His6-MBP tagged recombinant human Mcl-1 residues 172 to 327 expressed in Escherichia coli
Procedure, shortened: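 Ratio computed as Ki(Bcl-xL) divided by Ki(Mcl-1). Both Ki values come from FP competition IC50s converted with the Nikolovska-Coleska equation, averaged over at least two independent assays. Hill-equation fit gives the IC50.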

[1] = Inhibition of Bcl-XL (unknown origin) after 3 hrs by fluorescence polarization competition assay; design: species or system Homo sapiens
SK-MEL-5 = test: Antiproliferative activity against human SK-MEL-5 cells after 48 hrs by Cell titer blue viability assay; type: functional, cell-based; conditions: SK-MEL-5, 48 h
[2] = molecular target: T1, Induced myeloid leukemia cell differentiation protein Mcl-1 (Homo sapiens, UniProt Q07820); test: Inhibition of His6-MBP tagged recombinant human Mcl-1 residues 172 to 327 expressed in Escherichia coli assessed as inhibition of interaction with Bak BH3 peptide (GQVGRQLAIIGDDINR) after 3 hrs by fluorescence polarization competition assay
T1 sequence (Q07820 whole entry, the tested form may be a part): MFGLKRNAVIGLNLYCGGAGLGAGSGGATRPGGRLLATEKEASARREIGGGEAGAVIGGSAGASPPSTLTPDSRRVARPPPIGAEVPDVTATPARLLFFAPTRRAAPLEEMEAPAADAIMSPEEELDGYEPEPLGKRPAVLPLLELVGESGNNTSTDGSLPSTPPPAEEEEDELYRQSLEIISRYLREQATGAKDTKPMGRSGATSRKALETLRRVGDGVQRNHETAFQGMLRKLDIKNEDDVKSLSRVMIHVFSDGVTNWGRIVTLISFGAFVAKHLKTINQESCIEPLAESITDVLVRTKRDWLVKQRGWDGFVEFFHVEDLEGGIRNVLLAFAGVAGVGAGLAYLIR

[3] = molecular target: T1, Induced myeloid leukemia cell differentiation protein Mcl-1; test: Binding affinity to recombinant human 15N-labeled Mcl-1 (172 to 327 residues) expressed in Escherichia coli by NMR spectroscopy
Procedure, shortened: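 Proton shifts were referenced to the H2O/HDO signal (4.658 ppm versus external TSP) at 37 °C. The protein was size-exclusion purified to >98% purity by SDS-PAGE, with concentration determined by Bradford assay.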

A-375 = test: Antiproliferative activity against human A375 cells after 48 hrs by Cell titer blue viability assay; type: functional, cell-based; conditions: A-375, 48 h
Procedure, shortened: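 A375 cells seeded at 5,000/well in DMEM with 10% HIFBS and PenStrep, cultured overnight. Compounds added at final 4.69–300 μM (two-fold series) in 1% DMSO; vehicle controls also at 1% DMSO. After 48 h exposure, Cell Titer-Blue added for 2 h, fluorescence read at 560 ex/590 em. Percent viability relative to untreated cells, corrected for cell-free background.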

SMILES | Ratio Ki (Homo sapiens) | Ki ([1]; read-out: Ki) | further results
COc1ccc(NS(=O)(=O)c2cc(C(=O)O)c(O)c3ccccc23)cc1 | 6 | 71900 nM | 
Cc1ccc(Oc2ccc(NS(=O)(=O)c3cc(C(=O)O)c(O)c4ccccc34)cc2)cc1 | 2.5 | 840 nM | 
CC(C)Oc1ccc(NS(=O)(=O)c2cc(C(=O)O)c(O)c3ccccc23)cc1 |  |  | Ki [1]: Not Active
O=C(O)c1cc(S(=O)(=O)NCc2ccccc2)c2ccccc2c1O |  |  | Ki [1]: Not Active
O=C(O)c1cc(S(=O)(=O)Nc2ccccc2C(F)(F)F)c2ccccc2c1O | 4.8 | 19300 nM | 
CC(=O)OCOC(=O)c1cc(S(=O)(=O)N(CC(C)C)c2ccc(OC(C)C)cc2)c2ccccc2c1O |  |  | IC50 (SK-MEL-5): 15 µM; inhibition [2]: inactive
O=C(O)c1cc(S(=O)(=O)Nc2ccc3ccccc3c2)c2ccccc2c1O | 15 | 68500 nM | 
CN(C)S(=O)(=O)c1cc(C(=O)O)c(O)c2ccccc12 |  |  | Ki [1]: Not Active
CC(C)CN(c1ccc(OC(C)C)cc1)S(=O)(=O)c1cc(C(=O)O)c(O)c2ccccc12 |  | 6080 nM | IC50 (SK-MEL-5): 300 µM; Activity [3]: Active; IC50 (A-375): 150 µM
COC(=O)c1cc(S(=O)(=O)N(CC(C)C)c2ccc(OC(C)C)cc2)c2ccccc2c1O |  |  | IC50 (SK-MEL-5): 300 µM; IC50 (A-375): 300 µM; inhibition [2]: inactive
Cc1cc(Oc2ccc(N(CC(C)C)S(=O)(=O)c3cc(C(=O)O)c(O)c4ccccc34)cc2)cc(C)c1Cl | 2.1 | 170 nM | 
O=C(O)c1cc(S(=O)(=O)NCc2ccc(Cl)cc2)c2ccccc2c1O | 16 | 338000 nM | 
NS(=O)(=O)c1cc(C(=O)O)c(O)c2ccccc12 |  |  | Ki [1]: Not Active
Cc1cc(Oc2ccc(NS(=O)(=O)c3cc(C(=O)O)c(O)c4ccccc34)cc2)cc(C)c1Cl | 4.1 | 480 nM | 
O=C(O)c1cc(S(=O)(=O)Nc2ccc(Br)cc2Br)c2ccccc2c1O | 5.5 | 2310 nM | 
COC(=O)c1cc(S(=O)(=O)N(CC(C)C)c2ccc(Br)cc2)c2ccccc2c1OC |  |  | Ki [2]: > 500 µM
O=C(O)c1cc(S(=O)(=O)Nc2ccc(Oc3ccc(Cl)cc3Cl)cc2)c2ccccc2c1O | 2.4 | 190 nM | 
Cc1cc(Oc2ccc(N(Cc3ccccc3)S(=O)(=O)c3cc(C(=O)O)c(O)c4ccccc34)cc2)cc(C)c1Cl |  | 340 nM | IC50 (SK-MEL-5): 90 µM; IC50 (A-375): 50 µM
O=C(O)c1cc(S(=O)(=O)Nc2cccc3ccccc23)c2ccccc2c1O | 10 | 110000 nM | 
O=C(O)c1cc(S(=O)(=O)Nc2ccc(Oc3cccc(Br)c3)cc2)c2ccccc2c1O | 3.8 | 300 nM | 
COC(=O)c1cc(S(=O)(=O)N(CC(C)C)c2ccc(Br)cc2)c2ccccc2c1O |  |  | Ki [2]: > 500 µM
O=C(O)c1cc(S(=O)(=O)Nc2ccc(Br)cc2)c2ccccc2c1O | 19 | 51400 nM | IC50 (SK-MEL-5): 300 µM; IC50 (A-375): 300 µM
O=C(O)c1cc(S(=O)(=O)Nc2ccc([N+](=O)[O-])cc2)c2ccccc2c1O | 5.2 | 23300 nM | 
Cc1cc(Oc2ccc(N(C3CCCC3)S(=O)(=O)c3cc(C(=O)O)c(O)c4ccccc34)cc2)cc(C)c1Cl | 8.8 | 290 nM | 
O=C(O)c1cc(S(=O)(=O)Nc2ccc(Oc3cccc4ccccc34)cc2)c2ccccc2c1O | 3.7 | 220 nM | 
O=C(O)c1cc(S(=O)(=O)Nc2ccccc2)c2ccccc2c1O |  |  | Ki [1]: Not Active
O=C(O)c1cc(S(=O)(=O)NCC2CCCCC2)c2ccccc2c1O | 11 | 77600 nM | 
Cc1cc(C)cc(Oc2ccc(NS(=O)(=O)c3cc(C(=O)O)c(O)c4ccccc34)cc2)c1 | 1.4 | 390 nM | 
